Experimental data as given in ChEMBL document CHEMBL4811233, “Synthesis, Structure-Activity Relationships, and Antiviral Activity of Allosteric Inhibitors of Flavivirus NS2B-NS3 Protease” (J Med Chem, 2021).

Tests used:
Nonstructural protein 3 = Nonstructural protein 3 (Zika virus, UniProt A0A024AXB9); assay: Inhibition Zika virus NS2B (47 to 95 residues)/NS3 (1 to 170 residues) protease expressed in Escherichia coli BL21 using 7-amino-4-methylcoumarin as substrate by fluorescence assay
Outline: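 Single-chain NS2B(47–95)–Gly4-Ser-Gly4–NS3(1–170) enzyme at 1 nM in 20 mM HEPES pH 7.3 with 0.05% Triton X-100. Compound (1 nM–10 µM, triplicate) is preincubated 10 min before adding Bz-Nle-Lys-Lys-Arg-AMC at 20 µM. Fluorescence (Ex 360/Em 460 nm) is read every 30 s. IC50 comes from dose-response fitting of initial velocities, 3 independent experiments with SD.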

U-87 MG = assay: Cytotoxicity against human U87 cells assessed as inhibition of proliferation at 10 uM by MTT assay; format: cell-based; settings: u-87mg atcc
Vero = assay: Cytotoxicity against African green monkey Vero cells assessed as inhibition of proliferation at 10 uM by MTT assay; format: cell-based; settings: chlorocebus sabaeus

Sequence of Nonstructural protein 3 (A0A024AXB9 whole entry, the tested form may be a part): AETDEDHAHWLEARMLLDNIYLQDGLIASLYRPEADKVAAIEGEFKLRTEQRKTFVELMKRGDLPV

Compound	IC50 (Nonstructural protein 3) [nM]	Activity (U-87 MG)	Activity (Vero)
NCc1ccc(-c2ncc(OCC3CCNCC3)nc2-c2ccc(C(=O)N3CCCC3)cc2)cc1	13000	Non-Toxic	Non-Toxic
NCc1ccc(-c2ncc(OCC3CCNCC3)nc2-c2ccc(-n3cc(CO)nn3)cc2)cc1	> 10000	–	–
Cc1cc(-c2ccoc2)ccc1-c1nc(OCC2CCNCC2)cnc1-c1ccc(CN)cc1	17100	Non-Toxic	Non-Toxic
CC(=O)OCc1ccc(-c2ncc(OCC3CCNCC3)nc2-c2ccc(COC(C)=O)cc2)cc1	> 10000	–	–
CN(C)Cc1ccc(-c2nc(OCC3CCNCC3)cnc2-c2cccnc2)cc1	9900	–	–
NCc1ccc(-c2ncc(OCC3CCNCC3)nc2-c2ccc(N3CCCC3)cc2)cc1	2500	Non-Toxic	Non-Toxic
NCc1ccc(-c2ncc(OCCN3CCNCC3)nc2-c2ccc(CN)cc2)cc1	> 10000	–	–
Ic1ccc(-c2ncc(OCCCC3CCNCC3)nc2-c2ccc(I)cc2)cc1	> 10000	–	–
Ic1ccc(-c2ncc(OCC3CCNCC3)nc2-c2ccc(I)cc2)cc1	520	–	–
NCCCOc1cnc(-c2ccc(CN)cc2)c(-c2ccc(-c3ccoc3)cc2)n1	1300	–	–
NCc1ccc(-c2ncc(OCC3CCNCC3)nc2-c2ccc(-c3ccoc3)cc2F)cc1	8400	Non-Toxic	Non-Toxic
COc1cc(-c2nc(OCC3CCNCC3)cnc2-c2ccc(CN)cc2)ccc1-c1ccoc1	8000	Non-Toxic	Non-Toxic
CC(=O)NCc1ccc(-c2ncc(OCC3CCNCC3)nc2-c2ccc(CN)cc2)cc1	30000	–	–
NCc1ccc(-c2ncc(OCC3CCNCC3)nc2-c2ccc(-c3ccoc3)cc2CO)cc1	> 10000	Non-Toxic	Non-Toxic
NCc1ccc(-c2ncc(OCC3CCNCC3)nc2-c2ccc(C3CCNCC3)cc2)cc1	3100	Non-Toxic	Non-Toxic
NCc1ccc(-c2ncc(OCC3CCNCC3)nc2-c2ccc(CN)c(F)c2)cc1	> 50000	–	–
CC(=O)NCc1ccc(-c2ncc(OCC3CCNCC3)nc2-c2ccc(CNC(C)=O)cc2)cc1	> 10000	–	–
COc1cc(CN)ccc1-c1nc(OCC2CCNCC2)cnc1-c1ccncc1	3500	–	–
Cc1cc(CN)ccc1-c1ncc(OCC2CCNCC2)nc1-c1ccc(-c2ccoc2)cc1	2600	–	–
NCc1ccc(-c2ncc(OCC3CCNCC3)nc2-c2cccc(C3CCOC3)c2)cc1 (stereo not given)	> 10000	Non-Toxic	Non-Toxic
NCc1ccc(-c2ncc(OCC3CCNCC3)nc2-c2ccc(N3CCCCC3)cc2)cc1	> 10000	Non-Toxic	Non-Toxic

Compound	IC50 (Nonstructural protein 3) [nM]	Activity (U-87 MG)	Activity (Vero)
ONCc1ccc(-c2ncc(OCC3CCNCC3)nc2-c2ccc(-c3ccoc3)cc2)cc1	1200	–	–
NCc1ccc(-c2ncc(NCC3CCNCC3)nc2-c2ccc(-c3ccoc3)cc2F)cc1	2300	–	–
OCc1ccc(-c2ncc(OCCC3CCNCC3)nc2-c2ccc(CO)cc2)cc1	2100	–	–
NCc1cccc(-c2ncc(OCC3CCNCC3)nc2-c2ccc(-c3ccoc3)cc2)c1	2900	–	–
NCc1ccc(-c2ncc(OCC3CCNCC3)nc2-c2ccc(CN)cc2)cc1	620	–	–
N#Cc1cc(-c2nc(OCC3CCNCC3)cnc2-c2ccc(CN)cc2)ccc1-c1ccoc1	1800	Non-Toxic	Non-Toxic
NCc1ccc(-c2nc(OCC3CCNCC3)c3nccn3c2-c2ccc(CN)cc2)cc1	9300	–	–
NCc1ccc(-c2ncc(OCc3ccccc3)nc2-c2ccc(-c3ccoc3)cc2)cc1	3200	–	–
COc1cc(-c2ccoc2)ccc1-c1nc(OCC2CCNCC2)cnc1-c1ccc(CN)cc1	1900	Non-Toxic	Non-Toxic
Cc1noc(C)c1-c1ccc(-c2nc(OCC3CCNCC3)cnc2-c2ccc(CN)cc2)cc1	> 10000	–	–
CN(C)Cc1ccc(-c2nc(OCC3CCNCC3)cnc2-c2ccc(O)cc2)cc1	20500	–	–
NCc1ccc(-c2nc(N3CC[C@H](N)C3)c3nccn3c2-c2ccc(CN)cc2)cc1	19300	–	–
NCc1ccc(-c2ncc(OCC3CCNCC3)nc2-c2ccc(N3CCOCC3)cc2)cc1	> 10000	Non-Toxic	Non-Toxic
OCc1ccc(-c2ncc(OCC3CCNCC3)nc2-c2ccc(CO)cc2)cc1	510	–	–
NCc1ccc(-c2ncc(OCCC3CCNCC3)nc2-c2ccc(CN)cc2)cc1	> 10000	–	–
NCc1ccc(-c2ccc(NCC3CCNCC3)nc2-c2ccc(CN)cc2)cc1	3700	–	–
CN(C)Cc1ccc(-c2nc(OCC3CCNCC3)cnc2-c2ccc(-c3ccoc3)cc2)cc1	1800	–	–
COc1cc(-c2ncc(OCC3CCNCC3)nc2-c2ccc(-c3ccsc3)cc2)ccc1C(N)=O	4700	–	–
NCc1ccc(-c2ncc(NCC3CCNCC3)nc2C(=O)Nc2ccc(-c3ccoc3)cc2)cc1	1100	–	–
NCc1ccc(-c2nc(N)c(OCC3CCNCC3)nc2-c2ccc(CN)cc2)cc1	2100	–	–
NCc1ccc(-c2ncc(OCC3CCNCC3)nc2-c2cccc3[nH]cnc23)cc1	1600	–	–

Compound	IC50 (Nonstructural protein 3) [nM]	Activity (U-87 MG)	Activity (Vero)
NC(=O)c1ccc(-c2ncc(OCC3CCNCC3)nc2-c2ccc(-c3ccoc3)cc2)cc1F	2300	–	–
NCc1ccc(-c2nc(OCCN3CCNCC3)cnc2-c2ccc(-c3ccoc3)cc2)cc1	1800	–	–
CN(C)Cc1ccc(-c2ncc(OCC3CCNCC3)nc2-c2ccc(-c3ccoc3)cc2)cc1	6100	–	–
NCc1ccc(-c2ncc(OCC3CCNCC3)nc2-c2ccc(C(=O)N3CCOCC3)cc2)cc1	> 10000	Non-Toxic	Non-Toxic
NCc1ccc(-c2nc(OCC3CCNCC3)cnc2-c2ccncc2)cc1	320	–	–
NCc1ccc(-c2ncc(OCC3CCNCC3)nc2-c2ccc(C3CCOC3)cc2)cc1 (stereo not given)	590	Non-Toxic	Non-Toxic
CNCCOc1cnc(-c2ccc(CN)cc2)c(-c2ccc(-c3ccoc3)cc2)n1	2100	–	–
Cc1cc(-c2nc(OCC3CCNCC3)cnc2-c2ccc(CN)cc2)ccc1-c1ccoc1	10600	Non-Toxic	Non-Toxic
NCc1ccc(-c2ncc(OCC3CCNCC3)nc2-c2ccc(C3=CCNCC3)cc2)cc1	2900	Non-Toxic	Non-Toxic
NCc1ccc(-c2nc(OCCC3CCNCC3)cnc2-c2ccncc2)cc1	1700	–	–
NCc1ccc(-c2ncc(OCC3CCNCC3)nc2-c2ccc(-n3ccnn3)cc2)cc1	> 10000	–	–
NCc1ccc(-c2nc(OCC3CCNCC3)cnc2-c2ccc(O)cc2)cc1	8100	–	–
NCc1ccc(-c2ncc(OCCC3CCNCC3)nc2-c2ccc(-c3ccoc3)cc2)cc1	1300	–	–
NCc1ccc(-c2ncc(OC3CCNCC3)nc2-c2ccc(-c3ccoc3)cc2)cc1	1600	–	–
Cc1noc(C)c1-c1nc(OCC2CCNCC2)cnc1-c1ccc(CN)cc1	11100	–	–
c1cc(-c2ccc(-c3ncc(OCC4CCNCC4)nc3-c3ccc(-c4ccoc4)cc3)cc2)co1	1000	–	–
CN(C)Cc1ccc(-c2ncc(OCC3CCNCC3)nc2-c2ccc(CN(C)C)cc2)cc1	390	–	–
NCc1ccc(-c2ncc(OCC3CCNCC3)nc2-c2ccc(C3CCCCC3)cc2)cc1	16200	Non-Toxic	Non-Toxic
NCc1ccc(-c2nc(N3CCC[C@@H](N)C3)c3nccn3c2-c2ccc(CN)cc2)cc1	3500	–	–
